Active and inactive are the calls of the source. No cut-off for these calls is given here.

Broadly, the ΔTm is the shift of the melting midpoint relative to a reference. The term inhibition denotes the relative decrease from the control value, in per cent. In general, IC50 refers to the concentration that inhibits the measured activity by half. A lower IC50 goes with higher potency.

The target of data set [1] is Histone acetyltransferase p300 (Homo sapiens) (UniProt Q09472). In words: Binding affinity to EP300 (unknown origin) assessed as increase in protein melting temperature at 50 umol by real-time PCR system based thermal shift assay. In short, it runs like this:
(§1)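 Bromodomain proteins in 10 mmol HEPES pH 7.5, 500 mmol NaCl at 75 μg/mL final; compound at 50 µmol final; SYPRO Orange probe at 1:1000. Four replicates per protein mixture. Melt curve read on a real-time PCR instrument, heating 25 °C to 99 °C at 1 °C/min under continuous fluorescence reading; binding taken as the rise in protein melting temperature.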

Data set [2] has as its target SWI/SNF-related matrix-associated actin-dependent regulator of chromatin subfamily A member 4 (Homo sapiens) (UniProt P51532). In words: Binding affinity to BRG1 (unknown origin) assessed as increase in protein melting temperature at 50 umol by real-time PCR system based thermal shift assay. In short, it runs like this:
as §1

Data set [3] is described as follows: Stability in human liver microsomes assessed as clearance at 1 uM pre-incubated for 5 mins followed by NADPH addition and measured after 5 to 30 mins post NADPH addition by LC/MS/MS method. Format: ADME. The following applies: read-out: CLH. The method, boiled down:
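Human liver microsomes (0.5 mg/mL) preincubated with 1 µM compound for 5 min at 37 °C in 0.1 M phosphate pH 7.4 with 1 mmol EDTA and 5 mmol MgCl2. Started with 1 mmol NADPH; sampled at 0, 5, 10 and 30 min. Quenched with equal volume of cold acetonitrile, vortexed, and centrifuged at 10,000 × g.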
A general note: Liver microsomes are a subcellular fraction often used to study metabolism.

The target of a further data set is CYP3A4 (Homo sapiens, UniProt P08684). In words: Inhibition of CYP3A4 in human liver microsomes at 10 uM using midazolam substrate preincubated for 5 mins before NADPH addition and measured after 20 mins post NADPH addition. Format: ADME. The following applies: probe midazolam. In short, it runs like this:
(§2)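 Human liver microsomes 0.2 mg/mL, 1 mmol NADPH, 100 mmol phosphate pH 7.4, probe cocktail (10 μM midazolam, 100 μM testosterone, 10 μM dextromethorphan, 20 μM diclofenac, 100 μM phenacetin, 100 μM mephenytoin), test compound 10 μM or PBS; organic solvent <1%. 5 min preincubation at 37 °C, NADPH-generating system start, 20 min reaction; inhibition from metabolite formation relative to PBS.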

Another data set concerns the target CYP2D6 (Homo sapiens, UniProt P10635). In words: (§3) Inhibition of CYP2D6 in human liver microsomes at 10 uM using dextromethorphan substrate preincubated for 5 mins before NADPH addition and measured after 20 mins post NADPH addition. It counts as ADME. The following applies: liver microsomes, probe dextromethorphan. The method, boiled down:
as §2

For the next data set, the target named is CYP2C9 (Homo sapiens, UniProt P11712). In words: (§4) Inhibition of CYP2C9 in human liver microsomes at 10 uM using diclofenac substrate preincubated for 5 mins before NADPH addition and measured after 20 mins post NADPH addition. The following applies: liver microsomes, probe diclofenac. It counts as ADME. The method, boiled down: as §2
A further data set has as its target Cytochrome P450 3A4 (Homo sapiens, UniProt P08684). In words: Time dependent inhibition of CYP3A4 in human liver microsomes at 10 uM using midazolam substrate preincubated for 5 mins before NADPH addition and measured after 20 mins post NADPH addition. Format: ADME.
In a further data set the test system is MV4-11. In words: Growth inhibition of human MV4-11 cells after 72 hrs by CellTiter-Glo luminescent cell viability assay. The following applies: MV4-11, 72 h. On the technique in general: Cellular ATP, detected with luciferase, serves as a proxy for viable cell number.
The target of data set [4] is T1, Bromodomain-containing protein 4 (Homo sapiens, UniProt O60885). In words: Inhibition of BRD4 in human HT-29 cells assessed as reduction in c-Myc protein expression at 5 and 10 uM after 24 hrs by Western blotting method. Format: cell-based. The method, boiled down:
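HT-29 cells seeded overnight, then treated 24 h; lysed in 1×SDS buffer (50 mmol/L Tris-HCl pH 6.8, 100 mmol/L DTT, 2% SDS, 10% glycerol), boiled 10 min. c-Myc immunoblotted with GAPDH loading control, peroxidase secondary antibodies, ECL detection. Repeated three times.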
A general note: Immunoblotting shows a protein as a band on a membrane.

For data set [5], the target named is T1, Bromodomain-containing protein 4. In words: Inhibition of BRD4 in human HT-29 cells assessed as reduction in c-myc mRNA expression at 0.3125 uM to 5 uM uM after 24 hrs by RT-qPCR method. Format: cell-based. The method, boiled down:
(§5)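 HT-29 cells seeded overnight and exposed to compounds for 24 h; total RNA isolated, reverse-transcribed, and analysed by RT-qPCR with c-myc primers. Relative c-myc mRNA normalised to β-actin and expressed versus untreated control.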

For data set [6] the target is unchanged. In words: Inhibition of BRD4 in human HT-29 cells assessed as reduction in c-myc mRNA expression at 5 uM after 24 hrs by RT-qPCR method. It counts as cell-based. In short, it runs like this:
as §5

Data set [7] deals with T2, Cytochrome P450 2C9 (Homo sapiens, UniProt P11712). The data set is described as §4. Format: ADME. As to conditions: microsomes, 20 min, 10 µM. The method, boiled down:
as §2

Data set [8] concerns the target T2, Cytochrome P450 2C9. In words: Time dependent inhibition of CYP2C9 in human liver microsomes at 10 uM using diclofenac substrate preincubated for 5 mins before NADPH addition and measured after 20 mins post NADPH addition. Format: ADME.
Data set [9] has as its target T1, Bromodomain-containing protein 4. In words: Inhibition of BRD4 in human HT-29 cells assessed as reduction in c-myc mRNA expression at 0.3125 uM after 24 hrs by RT-qPCR method. It counts as cell-based. In short, it runs like this:
as §5

For data set [10], the target named is T3, Cytochrome P450 2D6 (Homo sapiens, UniProt P10635). In words: Time dependent inhibition of CYP2D6 in human liver microsomes at 10 uM using dextromethorphan substrate preincubated for 5 mins before NADPH addition and measured after 20 mins post NADPH addition. It counts as ADME.
The target in a further data set is T4, Cytochrome P450 1A2 (Homo sapiens, UniProt P05177).
T4 sequence (P05177 whole entry): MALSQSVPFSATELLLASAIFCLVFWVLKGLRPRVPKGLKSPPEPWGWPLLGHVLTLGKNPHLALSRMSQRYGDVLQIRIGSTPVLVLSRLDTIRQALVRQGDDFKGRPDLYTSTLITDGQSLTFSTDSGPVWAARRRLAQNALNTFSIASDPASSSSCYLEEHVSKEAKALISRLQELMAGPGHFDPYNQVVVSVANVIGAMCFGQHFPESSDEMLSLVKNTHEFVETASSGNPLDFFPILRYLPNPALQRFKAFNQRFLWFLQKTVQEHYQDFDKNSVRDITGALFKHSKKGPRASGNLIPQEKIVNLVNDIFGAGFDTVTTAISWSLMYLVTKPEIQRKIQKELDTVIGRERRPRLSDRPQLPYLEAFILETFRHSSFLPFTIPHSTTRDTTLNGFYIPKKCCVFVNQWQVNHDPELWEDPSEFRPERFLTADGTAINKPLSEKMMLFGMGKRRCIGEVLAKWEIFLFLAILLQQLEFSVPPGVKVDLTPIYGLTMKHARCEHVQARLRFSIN
In words: Time dependent inhibition of CYP1A2 in human liver microsomes at 10 uM using phenacetin substrate preincubated for 5 mins before NADPH addition and measured after 20 mins post NADPH addition. It counts as ADME.

Another data set has as its target Cytochrome P450 2C19 (Homo sapiens, UniProt P33261). In words: Time dependent inhibition of CYP2C19 in human liver microsomes at 10 uM using mephenytoin substrate preincubated for 5 mins before NADPH addition and measured after 20 mins post NADPH addition. It counts as ADME.
For data set [11], the target named is T3, Cytochrome P450 2D6. Described as §3. It counts as ADME. As to conditions: microsomes, 20 min, 10 µM. In short, it runs like this: as §2

T2 sequence (P11712 whole entry): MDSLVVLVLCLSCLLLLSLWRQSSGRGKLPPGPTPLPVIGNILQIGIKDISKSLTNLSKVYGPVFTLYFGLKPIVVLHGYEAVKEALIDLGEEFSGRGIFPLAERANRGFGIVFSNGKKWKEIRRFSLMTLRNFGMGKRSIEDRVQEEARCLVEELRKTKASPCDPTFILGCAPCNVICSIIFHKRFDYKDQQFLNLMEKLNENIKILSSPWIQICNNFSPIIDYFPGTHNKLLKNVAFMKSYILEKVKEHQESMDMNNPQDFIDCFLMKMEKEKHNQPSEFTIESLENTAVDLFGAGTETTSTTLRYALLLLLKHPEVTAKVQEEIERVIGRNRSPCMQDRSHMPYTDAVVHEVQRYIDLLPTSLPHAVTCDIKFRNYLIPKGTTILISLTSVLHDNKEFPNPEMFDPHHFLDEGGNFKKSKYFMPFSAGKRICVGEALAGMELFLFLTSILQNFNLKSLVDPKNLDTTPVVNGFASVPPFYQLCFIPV
Chain of CYP2C9 (P11712 whole entry): as above
Chain of Histone acetyltransferase p300 (Homo sapiens) (Q09472 whole entry): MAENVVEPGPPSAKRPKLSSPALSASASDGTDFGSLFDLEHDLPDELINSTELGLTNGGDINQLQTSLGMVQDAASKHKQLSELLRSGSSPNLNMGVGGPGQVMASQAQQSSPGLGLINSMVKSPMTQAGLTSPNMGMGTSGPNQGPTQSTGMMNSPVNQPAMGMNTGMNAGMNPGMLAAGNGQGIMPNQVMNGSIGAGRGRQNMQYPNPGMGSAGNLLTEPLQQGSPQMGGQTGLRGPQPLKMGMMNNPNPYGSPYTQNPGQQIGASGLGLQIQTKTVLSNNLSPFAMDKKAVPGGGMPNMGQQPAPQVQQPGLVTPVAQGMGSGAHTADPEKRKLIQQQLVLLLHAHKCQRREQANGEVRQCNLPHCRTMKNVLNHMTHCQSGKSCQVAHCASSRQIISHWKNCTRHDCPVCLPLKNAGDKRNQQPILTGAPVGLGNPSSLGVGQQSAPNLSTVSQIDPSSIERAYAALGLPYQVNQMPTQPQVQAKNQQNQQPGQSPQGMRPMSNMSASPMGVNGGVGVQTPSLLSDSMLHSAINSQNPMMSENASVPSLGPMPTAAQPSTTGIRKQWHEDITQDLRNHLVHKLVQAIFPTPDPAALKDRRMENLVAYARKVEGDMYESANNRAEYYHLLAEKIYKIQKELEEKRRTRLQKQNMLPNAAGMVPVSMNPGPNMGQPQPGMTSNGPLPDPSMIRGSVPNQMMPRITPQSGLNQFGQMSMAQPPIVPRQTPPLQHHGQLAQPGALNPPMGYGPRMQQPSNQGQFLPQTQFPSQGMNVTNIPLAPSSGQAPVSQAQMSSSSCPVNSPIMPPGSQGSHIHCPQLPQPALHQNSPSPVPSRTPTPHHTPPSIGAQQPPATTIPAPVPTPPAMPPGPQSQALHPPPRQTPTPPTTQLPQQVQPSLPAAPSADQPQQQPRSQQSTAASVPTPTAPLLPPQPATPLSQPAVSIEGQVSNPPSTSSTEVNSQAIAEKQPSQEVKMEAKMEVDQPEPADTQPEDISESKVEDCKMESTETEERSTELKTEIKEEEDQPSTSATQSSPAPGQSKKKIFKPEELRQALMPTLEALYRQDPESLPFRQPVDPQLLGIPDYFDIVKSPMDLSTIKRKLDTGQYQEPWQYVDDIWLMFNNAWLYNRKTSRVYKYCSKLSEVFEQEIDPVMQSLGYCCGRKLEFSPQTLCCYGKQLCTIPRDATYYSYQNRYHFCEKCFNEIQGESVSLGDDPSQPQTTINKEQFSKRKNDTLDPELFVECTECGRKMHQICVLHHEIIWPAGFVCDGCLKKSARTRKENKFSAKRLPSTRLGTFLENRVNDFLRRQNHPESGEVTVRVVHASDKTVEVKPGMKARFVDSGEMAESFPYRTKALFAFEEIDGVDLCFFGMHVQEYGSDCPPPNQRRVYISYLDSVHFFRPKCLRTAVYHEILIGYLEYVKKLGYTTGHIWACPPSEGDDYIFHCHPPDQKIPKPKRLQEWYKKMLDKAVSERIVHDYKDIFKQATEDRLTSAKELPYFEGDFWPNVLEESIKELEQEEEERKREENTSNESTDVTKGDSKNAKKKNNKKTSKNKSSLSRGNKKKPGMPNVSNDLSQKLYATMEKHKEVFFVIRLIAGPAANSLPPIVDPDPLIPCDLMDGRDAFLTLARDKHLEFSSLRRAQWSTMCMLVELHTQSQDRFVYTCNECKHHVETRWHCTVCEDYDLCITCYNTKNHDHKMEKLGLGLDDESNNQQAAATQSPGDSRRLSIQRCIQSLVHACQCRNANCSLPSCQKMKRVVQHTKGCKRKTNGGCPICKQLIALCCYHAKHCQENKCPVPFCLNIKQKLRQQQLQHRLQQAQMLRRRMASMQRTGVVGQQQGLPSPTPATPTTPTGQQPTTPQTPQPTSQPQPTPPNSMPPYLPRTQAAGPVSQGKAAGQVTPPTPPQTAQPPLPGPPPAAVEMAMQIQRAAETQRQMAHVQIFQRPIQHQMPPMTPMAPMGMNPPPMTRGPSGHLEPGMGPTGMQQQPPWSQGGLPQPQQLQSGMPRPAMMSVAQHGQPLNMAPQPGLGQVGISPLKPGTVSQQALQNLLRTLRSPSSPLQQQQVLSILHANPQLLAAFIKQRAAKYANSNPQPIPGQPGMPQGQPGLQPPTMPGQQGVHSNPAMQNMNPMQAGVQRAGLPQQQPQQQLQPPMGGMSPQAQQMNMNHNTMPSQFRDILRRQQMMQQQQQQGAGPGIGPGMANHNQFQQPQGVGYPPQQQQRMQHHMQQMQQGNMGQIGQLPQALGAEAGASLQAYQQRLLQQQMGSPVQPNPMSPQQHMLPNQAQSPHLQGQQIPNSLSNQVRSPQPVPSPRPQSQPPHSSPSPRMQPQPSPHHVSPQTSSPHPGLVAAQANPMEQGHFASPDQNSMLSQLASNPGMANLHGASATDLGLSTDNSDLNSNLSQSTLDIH
Chain of Cytochrome P450 2C19 (P33261 whole entry): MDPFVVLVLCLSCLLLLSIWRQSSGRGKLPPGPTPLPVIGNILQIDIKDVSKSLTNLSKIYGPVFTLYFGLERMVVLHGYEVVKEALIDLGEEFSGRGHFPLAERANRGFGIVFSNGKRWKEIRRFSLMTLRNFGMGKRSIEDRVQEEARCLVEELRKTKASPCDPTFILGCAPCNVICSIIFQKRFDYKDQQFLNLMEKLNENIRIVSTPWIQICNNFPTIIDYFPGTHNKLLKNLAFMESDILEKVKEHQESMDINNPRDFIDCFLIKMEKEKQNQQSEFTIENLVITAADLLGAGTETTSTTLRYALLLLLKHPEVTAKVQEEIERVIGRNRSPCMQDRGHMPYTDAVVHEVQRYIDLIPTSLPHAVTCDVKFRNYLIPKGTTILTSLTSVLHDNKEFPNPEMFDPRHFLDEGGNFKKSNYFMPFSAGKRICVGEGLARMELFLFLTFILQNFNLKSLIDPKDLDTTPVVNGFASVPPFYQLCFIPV
Chain of CYP2D6 (P10635 whole entry): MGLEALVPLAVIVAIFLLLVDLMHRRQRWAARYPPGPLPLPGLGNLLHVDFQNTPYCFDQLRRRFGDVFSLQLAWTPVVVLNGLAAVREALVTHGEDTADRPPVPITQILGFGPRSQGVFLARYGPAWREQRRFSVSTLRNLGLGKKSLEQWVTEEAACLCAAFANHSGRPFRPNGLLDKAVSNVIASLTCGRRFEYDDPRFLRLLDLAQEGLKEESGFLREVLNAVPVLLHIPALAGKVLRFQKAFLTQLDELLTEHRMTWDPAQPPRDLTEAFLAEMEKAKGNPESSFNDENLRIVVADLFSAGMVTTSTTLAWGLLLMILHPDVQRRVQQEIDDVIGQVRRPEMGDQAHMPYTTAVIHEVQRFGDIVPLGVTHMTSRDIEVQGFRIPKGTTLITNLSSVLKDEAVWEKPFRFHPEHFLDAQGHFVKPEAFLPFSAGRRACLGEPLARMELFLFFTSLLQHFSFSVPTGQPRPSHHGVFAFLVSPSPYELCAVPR
T3 sequence (P10635 whole entry): as above
Chain of CYP3A4 (P08684 whole entry): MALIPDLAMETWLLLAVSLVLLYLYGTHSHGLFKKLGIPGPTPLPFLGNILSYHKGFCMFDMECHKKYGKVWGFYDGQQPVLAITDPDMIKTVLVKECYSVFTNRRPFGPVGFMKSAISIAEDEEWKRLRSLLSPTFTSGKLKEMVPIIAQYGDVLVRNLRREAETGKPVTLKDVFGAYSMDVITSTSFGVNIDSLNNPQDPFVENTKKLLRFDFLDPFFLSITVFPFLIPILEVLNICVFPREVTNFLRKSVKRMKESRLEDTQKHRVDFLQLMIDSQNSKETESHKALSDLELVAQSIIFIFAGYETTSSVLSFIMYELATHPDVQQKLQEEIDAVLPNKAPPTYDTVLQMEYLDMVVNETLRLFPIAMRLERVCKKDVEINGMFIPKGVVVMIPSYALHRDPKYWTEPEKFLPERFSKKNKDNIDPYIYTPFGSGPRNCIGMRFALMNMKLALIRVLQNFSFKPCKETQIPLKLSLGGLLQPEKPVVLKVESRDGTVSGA
Chain of Cytochrome P450 3A4 (P08684 whole entry): as above

For the compound `Nc1ccc(-c2csc(=O)[nH]2)cc1S(=O)(=O)NC1CCCC1`, the ΔTm in data set [1] was -0.08 °C; in [2] it was 0.39 °C. Besides, the microsomal CLint at 1 µM in data set [3] stood at 20 µL/min/mg. Also, the figures for the inhibition at 20 min, 10 µM at CYP3A4, on CYP2D6 and against CYP2C9 were 70%, 18% and 74%, respectively. For the same compound, the TDI entry at Cytochrome P450 3A4 is on record as “Active”. This compound also came in with an IC50 with MV4-11 of 289 nM.

As to `Cc1c(Br)cc(-c2csc(=O)[nH]2)cc1S(=O)(=O)NC1CCCC1`, the ΔTm is -1.01 °C in data set [1] and 0.94 °C in data set [2]. Further, the inhibition entry in data set [4] and in data set [5] was “Active” throughout. In addition, the inhibition in [6] was > 60%. Further, in [3], the microsomal CLint at 1 µM was found to be 84 µL/min/mg. Moreover, the inhibition at 20 min, 10 µM against CYP3A4 stood at 42%; against CYP2D6 it was 39%. In addition, the “inhibition (INH)” value on Cytochrome P450 2C9 [7] is reported as “Not Active”. Moreover, on Cytochrome P450 2C9 [8], the TDI result is listed as “Active”. For the same compound, the IC50 with MV4-11 came to 141 nM.

Consider `Cc1c(N)cc(-c2csc(=O)[nH]2)cc1S(=O)(=O)NC1CCCC1`, for which the results for the ΔTm in data set [1] and in data set [2] were 0.19 °C and 0.57 °C, respectively. Besides, the inhibition result in [4], in data set [5] and in [9] was “Active” each time. Also, the inhibition in data set [6] was determined as 90%. In addition, the microsomal CLint at 1 µM in data set [3] turned out to be 66 µL/min/mg. For the same compound, the inhibition at 20 min, 10 µM on CYP3A4 was 42%; at CYP2D6, 3%. Also, the “inhibition (INH)” value against Cytochrome P450 2C9 [7] was “Not Active”. In addition, the TDI result at Cytochrome P450 3A4, on Cytochrome P450 2D6 [10], at Cytochrome P450 2C9 [8], at Cytochrome P450 1A2 and at Cytochrome P450 2C19 was “Not Active” each time. The same compound showed an IC50 in the data set with MV4-11 of 184 nM.

With `COc1ccc(-c2csc(=O)[nH]2)cc1S(=O)(=O)NC1CCCC1`, the ΔTm in data set [1] was determined as 0.49 °C; in data set [2], 0.41 °C. Moreover, in [3], the microsomal CLint at 1 µM was determined as 56 µL/min/mg. Further, the inhibition at 20 min, 10 µM worked out at 20% against CYP3A4 and 10% against CYP2C9. Besides, on Cytochrome P450 2D6 [11], the “inhibition (INH)” value is “Not Active”. For the same compound, the TDI entry at Cytochrome P450 2D6 [10] and at Cytochrome P450 2C19 was “Active” in each case. For the same compound, 547 nM corresponded to half-maximal inhibition in the data set on MV4-11 (IC50).

As to `Cc1ccc(-c2csc(=O)[nH]2)cc1S(=O)(=O)NC1CCCC1`, the thermal shift (ΔTm) in [1] is -0.17 °C; in data set [2] it was 0.69 °C. Further, the microsomal CLint at 1 µM in [3] amounted to 128 µL/min/mg. For the same compound, the inhibition at 20 min, 10 µM on CYP3A4 was found to be 62%; against CYP2D6 it was 27%. The “inhibition (INH)” value against Cytochrome P450 2C9 [7] is reported as “Not Active”. For the same compound, the TDI result on Cytochrome P450 2C9 [8] and at Cytochrome P450 2C19 was “Active” each time. Moreover, in the data set on MV4-11, the IC50 came out at 459 nM.

Regarding `O=C(Nc1cc(-c2csc(=O)[nH]2)cc(S(=O)(=O)NC2CCCC2)c1)C1CC1`, the ΔTm in [1] is -0.54 °C; in data set [2], 1.03 °C. Further, the inhibition result in data set [4] and in data set [5] was “Active” in each case. Also, the inhibition in data set [6] is > 60%. The microsomal CLint at 1 µM in data set [3] came to 74 µL/min/mg. The inhibition at 20 min, 10 µM worked out at 14% against CYP3A4, 17% on CYP2D6 and 14% against CYP2C9. The TDI entry on Cytochrome P450 3A4, at Cytochrome P450 2D6 [10], on Cytochrome P450 2C9 [8], at Cytochrome P450 1A2 and on Cytochrome P450 2C19 was “Not Active” in each case. For the same compound, the IC50 in the data set on MV4-11 amounted to 228 nM.

The values above are taken from ChEMBL document CHEMBL3407418, “Fragment-based drug discovery of 2-thiazolidinones as BRD4 inhibitors: 2. Structure-based optimization” (J Med Chem, 2015).
